Assay outcomes from PubChem BioAssay.
Shown are actives, neighbours in structure and some others; about 7.1% of the full set was active somewhere.
HUVEC prolif 384: inhibitors of HUVEC proliferation, primary screen, cell-based, 384-well. CellTiter-Glo luminescence, 72 h; active compounds read low. viability, % at 10 µM (by protocol). actives 1.1% (n = 86,000). AID 648, 2007;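 active = viability at or below 30%; inactive = viability above 30%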
PTEN del growth: growth suppression of PTEN-null HCT116, primary screen, cell-based, CellTiter-Glo | HCT116 PTEN-null viability, 60 h; active compounds read low | viability, % at 10 µM | actives 1.2% (n = 140,000) | AID 827, 2007;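 active = viability at or below a set limit, 4 SD under the median of all tested compounds, cut at about 3.7% in these data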;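 note: PTEN knockout HCT116 line with beta catenin targeted HCT116 as companion control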
Cav32 inh: Cav3.2 calcium influx blockers – cell-based, Fluo-4 calcium fluorescence, FDSS, MLSMR library, primary screen; Cav3.2-expressing cells; active compounds read low; Voltage-dependent T-type calcium channel subunit alpha-1H (Homo sapiens), O95180; actives 4% (n = 100,000); B-score at 10 µM;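 active = single-dose well whose peak fluorescence ratio is a statistical outlier from its plate by either plate-standardised score or position-corrected B-score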
Lung fibro prol: antiproliferative effect on LL 47 fibroblasts – human, LL 47 cells, CellTiter-Glo luminescence, primary screen; LL 47 human lung fibroblast viability, ATP luminescence; active compounds read low; actives 1.1% (n = 85,000); viability, % at 10 µM; AID 719, 2007;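 active = viability at or below 50% in the single dose screen; inactive = viability above 50%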;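 note: compound exposure lasted 72 h before the ATP readout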
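Test system: LL 47 human lung fibroblasts; Quantity: 1,150 cells/well; Buffer or medium: IMEM plus 15% FBS; Dosing: tenfold compound dosing solution, DMSO at 0.1%; Timing: overnight cell rest, 72 h compound treatment at 37 °C; Detection: ATP-based CellTiter-Glo luminescent readout; Read-out basis: viability percentage against median untreated-cell control; Controls: cell-only wells, no compound.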
H69AR inhibit: proliferation blockers of H69AR lung cancer cells, primary screen, cell-based, human, 86K library | H69AR lung tumor viability, ATP luminescence, 72 h; active compounds read low | viability, % at 10 µM | actives 6% (n = 85,000) | AID 598, 2007;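 active = viability at or below 40%; inactive = viability above 40%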;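 note: multidrug resistant small cell line overexpressing MRP-1 efflux transporter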
HCT116 bCat-KO: primary screen for growth suppressors in beta-catenin knockout HCT116 cells (colon tumor, human). viability, % at 10 µM. actives 1.5% (n = 140,000). AID 818, 2007. HCT116 beta-catenin knockout viability, CellTiter-Glo, 60 h; active compounds read low;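 active = viability at or under a set limit, the compound median less 4 SD, cut at about 6% in these data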
A number is an active result; . = inactive; / = no result shown.

SMILES	HUVEC prolif 384	PTEN del growth	Cav32 inh	Lung fibro prol	H69AR inhibit	HCT116 bCat-KO
CCOC(=O)N1CCN(C(=O)c2ccc(C#CC3(O)CCCCC3)cc2)CC1	.	.	.	.	.	.
COc1ccc(CNC(=O)NC(C)(C)c2cccc(C(C)(C)NC(=O)NCc3ccc(OC)cc3)c2)cc1	/	.	/	/	/	.
CCN(CC)S(=O)(=O)c1cccc(-c2nnc(SCCOc3ccccc3C)o2)c1	/	.	-4.7	/	/	.
Cc1ccc(C(C(=O)Nc2ccc3c(c2)OCO3)N(C)C(=O)Cc2c[nH]c3ccccc23)cc1 (stereo not drawn)	/	.	/	/	/	.
Cn1c(C(=O)NCCCN2CCOCC2)cc2c(=O)n(C)c3ccccc3c21	.	.	.	.	.	.
FC(F)(F)c1cc(C(F)(F)F)c2ccc(N3CCN(c4ccc(Cl)cc4)CC3)nc2n1	/	.	-7	/	/	.
CCc1ccc(S(=O)(=O)NCCc2csc(-c3cccnc3)n2)s1	.	.	.	.	.	.
COc1ccc2nc(NC(=O)c3cccc(OCc4c(C)noc4C)c3)sc2c1	.	.	/	.	21.2	.
CC(C)(C)c1ccc(Cn2cnc(-c3ccc([N+](=O)[O-])cc3)c2)cc1	/	.	/	/	/	.
O=C(COC(=O)COc1cccc(Br)c1)Nc1c(Cl)cccc1Cl	/	.	/	/	/	.
CCC(Oc1ccccc1)C(=O)O/N=C(\N)c1ccc(OC)c(OC)c1 (stereo not drawn)	/	.	/	/	/	.
COc1ccc(S(=O)(=O)N2CCN(CC(=O)Nc3ccc(C)c(F)c3)CC2)cc1	.	.	-4.2	.	4.9	.
O=C(Cc1cccs1)NCCSc1c(-c2ccc(Cl)cc2)[nH]c2ccccc12	/	.	/	/	/	4.7
CC(Oc1ccc(Cl)cc1)c1ccnn1S(=O)(=O)c1ccccc1 (stereo not drawn)	/	.	-6.1	/	/	.
O=C(Oc1oc(-c2ccco2)nc1C=Nc1ccccc1)c1ccoc1	.	.	.	.	38	.
CC(=O)Nc1ccc(S(=O)(=O)N2CCCN(S(=O)(=O)c3ccc(NC(C)=O)cc3)CC2)cc1	.	.	/	.	.	.
O=C(CN1C(=O)COc2ccccc21)N1CCc2ccccc2C1	.	.	.	3.1	.	.
COc1ccc(-n2ncc3c(NCCN4CCOCC4)ncnc32)cc1	.	.	.	.	.	.
COC(=O)n1c(=O)oc2cc(S(=O)(=O)N3CCOCC3)ccc21	.	.	.	/	.	.
Cc1ccc(/C=N\Nc2cn[nH]c(=O)c2Cl)cc1	.	.	-5.3	.	.	.
CC1CCN(c2ncnc3c2cnn3Cc2ccc(Cl)cc2)CC1	.	.	.	.	.	.
CCC(=O)Nc1ccc(S(=O)(=O)N2CCc3ccccc3C2)cc1	.	.	-4.45	.	.	.
CCOc1ccc(-c2c(=O)n(OCc3ccc([N+](=O)[O-])cc3)c3ccccc3[n+]2[O-])cc1	/	.	/	/	/	.
Cc1nn(C)c(Oc2ccccc2)c1CCNS(=O)(=O)c1ccccc1	/	.	.	/	/	.
O=C(CCSc1nc(-c2ccco2)cc(C(F)(F)F)n1)N1CCN(c2ccccn2)CC1	.	.	-5.5	.	.	.
SMILES	HUVEC prolif 384	PTEN del growth	Cav32 inh	Lung fibro prol	H69AR inhibit	HCT116 bCat-KO
Cc1cc(C)nc(-n2nc(C)cc2NC(=O)CNCc2ccccc2)n1	.	.	.	.	.	.
Cc1cc(C)cc(N(CC(=O)N2CCc3ccccc32)S(=O)(=O)c2c(C)noc2C)c1	.	.	-5.46	.	.	.
O=S1(=O)c2ccccc2N=NN1Cc1ccc(Cl)c(Cl)c1	.	.	.	8.7	1.6	.
COc1ccc(NC(=O)C(c2ccccc2)N(C)C(=O)c2cnccn2)cc1 (stereo not drawn)	.	.	-4.18	.	.	.
CCSc1ncc(Cl)c(C(=O)N(Cc2ccc(N(C)C)cc2)C2CCS(=O)(=O)C2)n1 (stereo not drawn)	.	.	3.5	.	/	.
CN(C(=O)c1cnc(N2CCN(c3ncccn3)CC2)c2ccccc12)c1ccc(Cl)cc1	.	.	/	.	.	.
C/C(=N/N=C1/NC(=O)CC(C(=O)Nc2ccccc2)S1)c1cccs1 (stereo not drawn)	/	.	/	/	/	.
Cc1ccc(CN(C(=O)C(F)(F)F)C(C(=O)NC2CCCCC2)c2ccco2)cc1 (stereo not drawn)	.	.	-5.4	.	.	.
COc1ccc(-c2nnc(SCC(=O)c3cc(C)n(Cc4cccs4)c3C)o2)cc1	.	.	.	.	.	.
Cc1ccc(S(=O)(=O)N(C)C)cc1NC(=O)CCNC(=O)c1ccccc1Cl	/	.	/	/	/	.
O=C(NCc1ccccc1)N1CCN(c2ccc(F)cc2)CC1	.	.	-4.3	.	.	.
CN(C)S(=O)(=O)c1ccc(C(=O)N2CCCC2c2nc3ccccc3s2)cc1 (stereo not drawn)	.	.	.	.	.	.
CCn1c(CNC(=O)c2ccco2)nnc1SCC(=O)Nc1ccc(Br)cc1F	.	.	.	.	.	.
CCC(COC(=O)Nc1cccc(C)c1)NC(=O)OCC(C)C (stereo not drawn)	.	.	-4.7	.	.	.
Cc1ccc(S(=O)(=O)CCC(=O)NCc2ccco2)cc1	/	.	.	/	/	.
c1cncc(-c2nc(NCC3COc4ccccc4O3)c3ccccc3n2)c1 (stereo not drawn)	.	.	/	.	15.8	.
O=C(O)C1=C[C@H](c2ccc3c(c2)OCO3)C[C@H](OCCCCO)O1	/	/	.	/	/	/
O=C(CNc1c(Br)cc(Br)cc1Br)NN=C1CCCCC1	/	.	/	/	/	.
O=C1/C(=N/n2cnnc2)c2ccccc2N1Cc1ccccc1	.	.	.	.	17	.
NNC(=O)CN1C(c2ccc(Cl)cc2)=Nc2ccc(Br)cc2C1c1ccccc1 (stereo not drawn)	/	.	-9.9	/	/	.
COc1ccc(C(=O)c2no[n+]([O-])c2C(=O)c2ccc(OC)cc2)cc1	/	.	.	/	/	.
OCc1ccccc1N=c1ssnc1Cl	.	.	.	.	.	.
CCOP(=O)(OCC)c1nc(/C=C/c2ccccc2)oc1NCc1ccccc1	.	.	/	.	.	.
CC(C)CCn1c(SCc2ccc(Cl)cc2)nc2c1c(=O)[nH]c(=O)n2C	.	.	.	.	28	.
Nc1c(C(=O)NCc2ccc(F)cc2)c2nc3ccccc3nc2n1CCCN1CCOCC1	5.1	1.0	.	.	1.2	1.3
CC(C)NS(=O)(=O)c1ccc(OCC(=O)Nc2cccc3ccccc23)cc1	.	/	-3.6	.	.	.
c1cnc2c(c1)ccc1cccnc12	/	.	.	/	/	6.0
CC(=O)NNC(=O)C(O)(c1ccccc1)c1ccccc1	/	.	.	/	/	.
